Laboratory results from ChEMBL document CHEMBL1132485, “Synthesis and biological evaluation of a potent E-selectin antagonist” (J Med Chem, 1999).
Values joined by “and” are separate entries in the source; they are usually repeats but may differ in a detail not shown here. Identical values can stand only once.

What was measured:
[1] = target: T1, E-selectin (Homo sapiens, UniProt P16581); assay: In vitro inhibitory activity against Selectin E
T1 sequence (P16581 whole entry): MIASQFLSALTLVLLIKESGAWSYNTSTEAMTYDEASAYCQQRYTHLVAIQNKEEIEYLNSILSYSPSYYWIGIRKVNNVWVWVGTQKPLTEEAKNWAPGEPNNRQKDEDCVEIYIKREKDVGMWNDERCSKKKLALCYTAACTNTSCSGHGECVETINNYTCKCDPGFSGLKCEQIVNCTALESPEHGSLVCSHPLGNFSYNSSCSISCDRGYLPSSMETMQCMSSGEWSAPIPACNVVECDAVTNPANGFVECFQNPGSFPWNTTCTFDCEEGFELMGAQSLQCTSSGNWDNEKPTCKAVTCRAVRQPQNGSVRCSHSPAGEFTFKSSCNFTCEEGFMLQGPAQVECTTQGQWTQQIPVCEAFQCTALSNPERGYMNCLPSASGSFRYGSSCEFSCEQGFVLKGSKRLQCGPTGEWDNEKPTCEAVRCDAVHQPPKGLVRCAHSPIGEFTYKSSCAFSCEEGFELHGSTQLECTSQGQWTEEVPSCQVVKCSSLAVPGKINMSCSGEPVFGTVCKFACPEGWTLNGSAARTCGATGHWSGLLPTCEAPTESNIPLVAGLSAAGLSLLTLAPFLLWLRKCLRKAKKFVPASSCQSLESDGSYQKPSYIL
How it was run: (§1)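 Cell-free competitive binding assay in which immobilized E-selectin is incubated with a multivalent polylysine/sialyl Lewis^a conjugate and then treated with test compounds. The sLe^x tetrasaccharide is run as a reference on every plate. Relative IC50 is IC50(test)/IC50(sLe^x) from the same plate. Data come from three separate assays.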

[2] = organism: Mus musculus; assay: Inhibitory effect in a thioglycollate induced peritonitis model of acute inflammation in mice; format: functional
[3] = target: T2, E-selectin (Homo sapiens) (UniProt P16581); assay: Ratio of IC50 of compound to IC50 of sLex; format: functional; how it was run: as §1
T2 sequence (whole entry): T1 sequence (P16581 whole entry)

[4] = target: T1, E-selectin; assay: In vitro inhibitory activity against Selectin E measured by sLex(static cell free ligand binding assay); how it was run: as §1

Compound	IC50 [1]	ED50 [2]	Relative IC50 [3]	IC50 [4]
C[C@@H]1O[C@@H](O[C@@H]2[C@H](CO)OCC[C@H]2O[C@@H]2O[C@@H](CO)[C@H](O)C(O[C@@H](CC3CCCCC3)C(=O)[O-])[C@@H]2O)[C@@H](O)[C@@H](O)[C@@H]1O.[Na+] (some centres undefined)	33 µM and 24 µM and 51 µM and 36 µM	15 mg/kg	0.031 [middle of 4 runs]	–
COC(=O)CCCCCCCCO[C@@H]1C[C@@H](CO)[C@@H](O[C@@H]2O[C@@H](O)[C@H](O)[C@H](O[C@]3(C(=O)O)C[C@@H](O)[C@@H](NC(C)=O)[C@H]([C@H](O)[C@H](O)CO)O3)[C@@H]2O)[C@H](O[C@@H]2O[C@@H](C)[C@@H](O)[C@H](O)[C@@H]2O)[C@@H]1NC(C)=O	–	–	–	1180 µM and 889 µM and 1310 µM and 1130 µM
